SUMO1-SIM PPI = SUMO1-SIM interaction modulation. P63165. SUMO1 binding to a labelled peptide, TR-FRET, 1 h. inhibition, % at 20 µM. 0.33% of 360,000 active; in the data active means inhibition above about 37%
Target sequence (P63165 whole entry, looked up): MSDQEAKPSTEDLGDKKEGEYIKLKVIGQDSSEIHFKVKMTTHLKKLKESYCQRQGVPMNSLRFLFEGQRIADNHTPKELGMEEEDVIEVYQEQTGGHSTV
HCV NS3 hel inh = HCV NS3 helicase inhibition; NS3 helicase DNA unwinding, Cy5 molecular beacon fluorescence; inhibition, % at 10.9 µM; 0.56% of 290,000 active; AID 1800;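 active means inhibition above the mean of all tested compounds plus 3 SD, set per campaign, cut at about 35% in these data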;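 further: 0% = DMSO wells and 100% = thioflavine S control wells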
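Material: hepatitis C virus NS3 helicase domain fragment enzyme; measured by: Cy5 fluorescence, 0 and 60 min reads; control set: DMSO and thioflavine S; incubation: 60 min unwinding reaction at 25 °C after ATP addition; read-out basis: % inhibition from 60/0 min fluorescence ratio, DMSO 0%, thioflavine S 100%; repeats: singlicate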
Pemphigus Ab inh = inhibitors of pemphigus antibody binding to human desmoglein-3; binding (percent of control), % at 10 µM; AID 588358; DSG3-coupled beads, scFv-anti-DSG3-GFP binding, flow cytometry; hits give low values; P32926; 0.48% of 310,000 active;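 active means binding more than 3 SD below its plate's average and above zero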;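 further: hits lower antibody fragment binding to DSG3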
UHRF1 MBD2 ctr = blocks human UHRF1 binding to methylated DNA; Q96T88; UHRF1 binding to methylated oligo, TR-FRET; inhibition, % at 4.4 µM; 0.75% of 370,000 active; in the data active means inhibition above about 21%;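 further: UHRF1 SRA domain binding a hemimethylated CpG hairpin DNA probe; 0% = median of test compound wells and 100% = reference inhibitor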
MBD2 inh = blocks human MBD2 binding to methylated DNA; TR-FRET, MBD2 binding to methylated oligonucleotide; inhibition, % at 4.4 µM; 0.31% of 370,000 active; in the data active means inhibition above about 13%
DNMT1 block = inhibitors of human DNMT1 | P26358 | 0.83% of 360,000 active | AID 588458 | inhibition (reported as % activation of signal), % at 10 µM | DNMT1 molecular beacon, Hinp1I cleavage, fluorescence; in the data active means inhibition above about 50%
Numbers without * were called inactive; · = no result given. Rows were chosen to be rich in hits. Some 2.5% of all compounds tested hit in one or more screens of this group.

SMILES | SUMO1-SIM PPI | HCV NS3 hel inh | Pemphigus Ab inh | UHRF1 MBD2 ctr | MBD2 inh | DNMT1 block
CCOC(=O)N1CCC2(CC1)NCCc1c2[nH]c2ccccc12 | 0.4 | 26.3 | 108.7 | 25.1* | -2.9 | 8.2
COc1ccc(Cl)cc1N(CC(=O)N1CCC(C)CC1)S(C)(=O)=O | 2.1 | -1.9 | 80.9* | 0.4 | 2.5 | -1.8
COc1ccc(N2C(=O)CC(N(Cc3ccco3)C(=O)CCC(=O)O)C2=O)cc1 (stereo not given) | -1.4 | 6.8 | 110.6 | -2.0 | -3.8 | 1.1
Cc1ccccc1C(=O)Nc1c(C)[nH]c(=O)[nH]c1=O | 3.6 | -5.6 | 89.9 | 0.0 | 2.0 | 0.8
COc1ccc(CC(=O)Nc2ccc(/C(C)=N/NC(=O)c3cccc([N+](=O)[O-])c3)cc2)cc1 | -10.8 | -7.5 | 77.5* | -2.3 | 2.9 | -1.4
COC(=O)Cc1nnn2c1[C@H](C)[C@H](C(C)(C)C)OCC2 | · | · | · | -1.8 | -0.3 | ·
COc1ccccc1NC(=O)CN1C(=O)C2(OCCCO2)c2ccccc21 | 1.3 | 5.1 | 93.8 | · | · | -5.5
O=S(=O)(Nc1ccc2c(c1)OCCO2)c1ccc2oc3ccccc3c2c1 | 1.2 | -19.7 | 100.3 | -4.4 | -3.7 | -15.4
NC(=O)NC(=O)CSc1ccccc1 | 6.1 | 12.7 | 110.9 | -1.2 | -1.8 | 3.4
COc1ccc(-c2nc3c4ccccc4ccn3c2Cc2ccsc2)cc1OC | -3.3 | · | · | 21.5* | 12.2 | -9.4
Cc1ccc(CCNC(=O)C2CCN(S(=O)(=O)c3ccc4c(c3)CCC(=O)N4)CC2)cc1 | 3.5 | -2.7 | 77.0* | 0.8 | -2.2 | 0.6
O=C(Nc1nc(-c2ccccc2)cs1)C1CCCN(S(=O)(=O)c2ccccc2)C1 (stereo not given) | 42.3* | -18.9 | 92.3 | 3.2 | -1.0 | -6.8
Cc1nc2c(c(C)nn2-c2ccccc2)c(C)c1CCC(=O)Nc1ccc(CN2CCCC2)cc1 | -7.5 | -55.2 | 103.8 | -1.6 | -6.7 | 1.3
CCn1nc(C(=O)NNC(=O)c2ccc(OC(F)F)cc2)c2ccccc2c1=O | -1.4 | · | 105.9 | -1.3 | 3.0 | -0.1
CCc1ccc(N(C(=O)c2ccco2)C(C(=O)NC2CCCC2)c2ccco2)cc1 (stereo not given) | 0.3 | -6.7 | 89.6 | -2.6 | -0.9 | -1.1
CC(C)Oc1ccc(CCC(=O)N/N=C/c2ccc3c(c2)OCO3)cc1 | -8.9 | 11.2 | 104.6 | -0.8 | 1.8 | 0.0
O=C(O)c1cccc(CN2C(=O)c3ccccc3C2=O)c1 | -3.5 | -4.4 | 109.9 | 4.8 | 1.2 | 3.7
Cc1ccc(S(=O)(=O)N2CCC(C(=O)Nc3nnc(-c4ccc(F)cc4)s3)CC2)cc1 | -0.8 | 11.6 | 124.5 | 24.5* | 10.6 | 9.3
NC(=O)c1nsc(C(=O)N(c2cccc(O)c2)C(C(=O)NC2CCCC2)c2ccc(Cl)cc2)c1N (stereo not given) | 7.6 | 15.2 | · | -2.3 | 5.8 | -2.9
Cn1nc(-c2ccc(Cl)cc2)c2cc(C(=O)N3CCN(c4ccccn4)CC3)sc21 | -5.4 | 28.9 | -3.6* | · | · | -10.5
COc1cc2c(C#N)c(N3CCc4ccccc4C3)nc(N)c2c(N)n1 | 46.6* | 12.6 | 99.6 | -7.4 | -5.8 | 24.7
CC1C/C(=C/c2ccco2)C(=O)/C(=C/c2ccco2)C1 (stereo not given) | · | 27.4 | · | · | · | ·
CCOc1cc(C(=O)NC(=S)Nc2ccc(Cl)c(C(=O)O)c2)cc(OCC)c1OCC | 0.8 | 21.5 | 95.5 | 5.2 | -0.9 | 0.9
Cc1cc(C)cc(N(CC(=O)NC2CCCC2)C(=O)CNC(=O)c2ccco2)c1 | -1.4 | 7.1 | 94.2 | 0.2 | -2.7 | 1.8
O=C(CN1CCN(c2ccccn2)CC1)NC1CCCC1 | -0.2 | 2.8 | · | 24.1* | 10.3 | -0.1
CN1/C(=C\C=C2/C(=O)Oc3ccccc3C2=O)C(C)(C)c2ccccc21 | · | -5.8 | · | -19.2 | -10.5 | ·
CCOc1ccccc1C1CC(=O)Nc2cc3c(cc21)OCCO3 (stereo not given) | 0.9 | 1.8 | 102.2 | 23.4* | -1.5 | -2.4
CC(OC(=O)/C(C#N)=C/c1ccc(N(C)C)cc1)C(=O)NCc1ccco1 (stereo not given) | -6.0 | · | 115.1 | 20.2 | 10.6 | 60.8*

Screening results deposited in PubChem by several laboratories.
